NF-kB neuron act = compounds increasing NF-kB expression in human neuronal cells; NF-kB reporter expression; hits give high values; fold change at 12.5 µM; 190,000 compounds, 1.6% hits; AID 1239; in the data active = fold change above about 3.3
STAT3 inh = inhibitors of IL-6 induced STAT3 signaling | U3A cells, IL-6 STAT3-luciferase reporter, luminescence; host cell line lacks STAT1 | inhibition, % at 5.5 µM | 190,000 compounds, 0.89% hits | AID 862;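 active = inhibition above the mean inhibition across all screened compounds plus 3 SD, cut at about 44% in these data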;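 also: 0% = DMSO only wells and 100% = 100 µM nifuroxazide control wells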
STAT3 activator = activators of IL-6 induced STAT3 signaling; U3A cells, IL-6 STAT3-luciferase reporter, luminescence; 100% = signal with IL-6 EC80 alone; 190,000 compounds, 0.91% hits; activation (% of control), % at 5.6 µM;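 active = activation above the screen-wide mean of compound activation plus 3 SD, cut at about 130% in these data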;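 also: 0% = background luminescence of wells with medium and substrate only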
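Material: human U3A cells carrying STAT3-luciferase construct. Measured by: reporter luminescence signal. Timing: compound 1 h, then IL-6 6 h at 37 °C.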
STAT1 activator = activators of IFN-gamma induced STAT1 signaling; NIH 3T3 STAT1-luciferase reporter, luminescence; 100% = IFN-gamma alone, no compound; activation (% of control), % at 5.5 µM; AID 932; 200,000 compounds, 2.6% hits;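 active = activation above the screen-wide mean activation plus 3 SD, cut at about 130% in these data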;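 also: raw ratio to IFN-gamma control signal so 100% means no change and 0% no light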
STAT1 blocker = STAT1 signaling inhibition. NIH 3T3 STAT1-luciferase reporter, IFN-gamma, luminescence. inhibition, % at 5.5 µM. 200,000 compounds, 0.35% hits. AID 920;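 active = inhibition above a set limit, the mean inhibition across all tested compounds plus 3 SD, cut at about 34% in these data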;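 also: 0% = IFN-gamma with DMSO and 100% = IFN-gamma with 300 µM nifuroxazide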
APP 5'UTR act = APP 5'UTR luciferase reporter activation; 190,000 compounds, 1% hits; SH-SY5Y APP 5'UTR luciferase reporter, luminescence; zero percent = DMSO vehicle wells; AID 1276; activation, % at 2 µM;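 active = activation above a set limit, based on mean plus 3 SD of controls, cut at about 140% in these data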
STAT1 activ conf = STAT1 activation, confirmation assay | activation (% of control), % at 5.7 µM | 1,200 compounds, 97% hits | NIH 3T3 STAT1-luciferase reporter, IFN-gamma potentiation, luminescence; 100% = IFN-gamma EC80 alone, no compound | shares compounds with STAT1 activator;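 active = activation above a set limit carried over from the earlier primary STAT1 screen, cut at about 140% in these data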;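 also: simple ratio to median IFN-gamma plus DMSO wells so 0% means no light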
NFkB act STAT1ct = NF-kappaB activation in STAT1 activator counter-screen. HEK293T NF-kB luciferase reporter, TNF-alpha stimulated, luminescence; 100% = TNF-alpha with vehicle only. 1,200 compounds, 43% hits. shares compounds with STAT1 activator. AID 1306. activation (% of control), % at 5.7 µM;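 active = activation above the mean of solvent-only control wells plus 3 SD, set per campaign, cut at about 130% in these data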;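 also: TNF-alpha given at a submaximal dose yielding about 80% of full reporter signal; values are well signal over median control so 100% means no change and 0% no light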
STAT3 act 2 = human STAT3 activation in STAT1 activator counter-screen. U3A cells STAT3-luciferase reporter, IL-6, luminescence; cells lack STAT1; 100 = IL-6 alone, no compound effect. activation (% of control), % at 5.7 µM. 1,200 compounds, 46% hits. shares compounds with STAT1 activator;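 active = activation above the solvent-only control well mean plus 3 SD, set per plate batch, cut at about 110% in these data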;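 also: 0% = no luminescence and 100% = median IL-6 plus DMSO wells; higher means more STAT3 reporter activation so hits are non-selective activators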
Numbers without * were called inactive; . = no result shown. Compounds with a hit are over-represented: about 4.9% of the library has one in this group of screens.

SMILES	NF-kB neuron act	STAT3 inh	STAT3 activator	STAT1 activator	STAT1 blocker	APP 5'UTR act	STAT1 activ conf	NFkB act STAT1ct	STAT3 act 2
O=[N+]([O-])c1ccc(F)cc1OCc1nc(-c2cccs2)no1	6.4*	4	106	172*	-81	156*	203*	145*	120*
CC(=O)c1cnc(SCc2ccc(Cl)cc2)nc1C	4.7*	9	97	202*	-115	10	172*	111	101
O=[N+]([O-])c1cc2c(cc1Br)CCN2	1.2	-2	103	103	-3	5	.	.	.
O=[N+]([O-])c1cccc(-c2cn3ccccc3n2)c1	5.5*	11	93	153*	-59	118	206*	141*	115*
CCc1ccc(Nc2ncc3c(n2)CC(C)CC3=O)cc1 (stereo not drawn)	3.5*	17	91	151*	-58	173*	198*	128	107
COc1ccc(-n2cc(C(=O)Nc3cc([N+](=O)[O-])ccc3OC)c3ccccc3c2=O)cc1	0.58	7	94	98	2	-15	.	.	.
O=C(CC1Nc2ccccc2NC1=O)c1ccccc1 (stereo not drawn)	2.5	-29	128	156*	-61	33	206*	130	165*
Cc1nc2c(C(=O)N3CCN(C)CC3)cnn2c(C)c1Cc1ccc(Cl)cc1	0.87	-7	106	95	2	.	.	.	.
CCc1ccc(S(=O)(=O)ON2C(=O)c3ccccc3C2=O)cc1	1.1	0	104	100	-1	-24	.	.	.
CNC(=O)CSc1ncnc2c1cnn2-c1ccccc1	1.8	14	93	114	-18	20	.	.	.
c1ccc2oc(-c3ccc4nc[nH]c4c3)nc2c1	5.2*	9	93	151*	-56	138*	205*	135*	97
Cc1ccc(SCc2nc(-c3ccccc3)no2)cc1	1.4	6	97	100	-1	6	.	.	.
O=C(Nc1nc2ccccc2[nH]1)C1CC1	0.94	3	104	124	-27	10	.	.	.
Cc1ccc(C(=O)Nc2cc(C)c(OCC(=O)N3CCOCC3)c(C)c2)cc1	2.1	12	91	100	2	48	.	.	.
N/C(=N\OC(=O)COc1ccc(Br)cc1Cl)c1cccnc1	1.6	-13	116	127	-31	62	.	.	.
CC(C)NC(=O)NC(=O)COc1c(F)c(F)cc(F)c1F	1.1	12	95	93	7	7	.	.	.
NS(=O)(=O)c1ccc(Oc2ccc(S(N)(=O)=O)cc2)cc1	1.1	3	99	89	10	15	.	.	.
COc1ccc(-c2nc(-c3ccc(Br)cc3)no2)c(OC)c1	6*	-5	105	155*	-59	94	233*	132	112*
Nc1ccc2nn(-c3ccccc3)nc2c1	3	8	97	155*	-61	93	203*	132	110
CCOC(=O)N/C(N)=N/c1nc2ccccc2s1	7*	20	85	166*	-72	199*	210*	125	99
CCCCNCC1C(Oc2ccc(Cl)cc2)C(=O)N1c1ccccc1C (stereo not drawn)	0.87	1	103	99	2	-25	.	.	.
Clc1cccc(C2CCN(Cc3nc(CC4CC4)no3)C2)c1 (stereo not drawn)	1.5	2	105	102	-4	11	.	.	.
O=S1(=O)CCN(Cc2ccc(Cl)c(C(F)(F)F)c2)CC1	1	9	95	97	2	-9	.	.	.
Clc1ccccc1OCc1nc(-c2ccncc2)no1	4.1*	1	102	162*	-67	194*	184*	131	117*
N#CC1=C(SCC(=O)c2ccccc2)NC2=C(C(=O)CCC2)C1c1ccco1 (stereo not drawn)	2.4	-13	114	156*	-63	-68	166*	128	106
SMILES	NF-kB neuron act	STAT3 inh	STAT3 activator	STAT1 activator	STAT1 blocker	APP 5'UTR act	STAT1 activ conf	NFkB act STAT1ct	STAT3 act 2
N=c1oc2cc(O)ccc2cc1C(=O)Nc1nc2ccccc2s1	1.6	-39	127	168*	-75	178*	195*	112	152*
Cc1cc(-c2nnc(CCC(=O)NC(C)c3ccc(F)cc3)o2)no1 (stereo not drawn)	1.4	20	87	100	0	15	.	.	.
C=CCNc1nc(-c2cc3ccccc3o2)cs1	7.5*	20	80	185*	-94	210*	226*	86	85
O=C(Nc1ccc2c(c1)CCC2)c1cccs1	6.2*	14	92	157*	-61	92	198*	136*	104
Nc1c(C(=O)c2ccccc2)oc2ccc(Br)cc12	4*	-28	128	155*	-61	124	188*	136*	130*
O=C(Nc1nc(-c2nc3ccccc3s2)cs1)C1CC1	5.7*	6	95	162*	-65	238*	227*	128	117*
Cc1nc(Cl)c2c(n1)N(CC(N)=O)C(=O)CO2	1.1	-2	104	102	-3	7	.	.	.
COc1ccc(-c2cc(=O)c3cc(OC)ccc3[nH]2)cc1	4.7*	38	66	153*	-58	126	165*	103	101
Nc1nnc(-c2ccc(Cl)c([N+](=O)[O-])c2)s1	1.4	-7	109	85	16	4	.	.	.
CCOC(=O)CSc1nc2cc(C)ccc2cc1C#N	7.1*	-7	108	153*	-58	135	213*	139*	110
CCc1noc(C)c1C(=O)N1CCCC(CCC(=O)NCc2ccc(F)c(F)c2)C1 (stereo not drawn)	1.4	5	106	102	-3	-10	.	.	.
CC(=O)c1sc(NC(=O)c2ccccc2F)nc1-c1ccccc1	3.1	17	90	154*	-54	141*	171*	126	104
N/C(=N\OC(=O)COc1ccc(Cl)cc1Br)c1ccncc1	5.8*	7	99	157*	-63	120	198*	142*	122*
COc1ccccc1Nc1ccc(C(=O)NCc2cccs2)cn1	2.2	18	86	113	-15	-2	.	.	.
Nc1cc2nn(-c3ccccc3)nc2cc1Cl	4.4*	-13	123	166*	-74	199*	238*	133	151*
N/C(=N\OC(=O)c1ccco1)c1ccc(Br)cc1	3.7*	16	90	162*	-67	173*	158*	123	102
O=C(COC(=O)Cn1cnc2ccccc21)Nc1ccc2c(c1)OCCO2	0.97	8	97	104	-5	2	.	.	.

Compound activity: PubChem BioAssay, several laboratories
